Reference: ChEMBL document CHEMBL4033702, “Challenges in the development of an M4 PAM preclinical candidate: The discovery, SAR, and in vivo characterization of a series of 3-aminoazetidine-derived amides” (Bioorg Med Chem Lett, 2017)
Values joined by “and” are separate entries in the source; they are usually repeats but may differ in a detail not shown here. Equal entries are not always repeated.

Columns and labels:
[1] = target: T1, Muscarinic acetylcholine receptor M4 (Homo sapiens, UniProt P08173); assay: Positive allosteric modulation of human M4 receptor expressed in CHO cells co-expressing Gqi5 assessed as increase in acetylcholine-induced calcium mobilization
T1 sequence (P08173 whole entry): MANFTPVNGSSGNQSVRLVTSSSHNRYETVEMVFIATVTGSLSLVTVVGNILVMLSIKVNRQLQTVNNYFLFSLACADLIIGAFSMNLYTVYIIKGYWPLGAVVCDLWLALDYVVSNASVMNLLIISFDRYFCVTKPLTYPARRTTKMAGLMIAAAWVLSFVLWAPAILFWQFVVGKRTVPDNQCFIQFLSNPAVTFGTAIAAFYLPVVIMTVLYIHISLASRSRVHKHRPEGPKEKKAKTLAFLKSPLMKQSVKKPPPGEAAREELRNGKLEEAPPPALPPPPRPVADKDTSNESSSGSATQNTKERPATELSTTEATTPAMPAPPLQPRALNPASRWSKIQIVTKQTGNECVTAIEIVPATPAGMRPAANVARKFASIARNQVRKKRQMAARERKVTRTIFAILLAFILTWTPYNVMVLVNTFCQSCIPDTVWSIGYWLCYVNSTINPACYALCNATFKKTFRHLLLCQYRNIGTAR

[2] = target: T2, Muscarinic acetylcholine receptor M4 (Homo sapiens) (UniProt P08173); assay: Positive allosteric modulation of human M4 receptor expressed in CHO cells co-expressing Gqi5 assessed as increase in acetylcholine-induced calcium mobilization relative to acetylcholine; type: functional, cell-based
T2 sequence (whole entry): T1 sequence (P08173 whole entry)
Method in brief: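 Calcium mobilization in CHO cells stably co-expressing hM4 and Gqi5, tested in the presence of a fixed EC20 concentration of acetylcholine. Values are means of three independent experiments, each run in triplicate.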

[3] = Brain to plasma permeability coefficient, Kp of the compound in Sprague-Dawley rat administered as iv cassette dose measured at 0.25 hrs post dose; type: ADME, organism-based; details: for Kp at 0.25 h: Sprague-Dawley, brain and plasma; for Kp: brain, 0.25 h
[4] = target: T3, Muscarinic acetylcholine receptor M2 (Homo sapiens, UniProt P08172); assay: Activity at human M2 receptor assessed as increase in acetylcholine-induced calcium mobilization; type: functional
T3 sequence (P08172 whole entry): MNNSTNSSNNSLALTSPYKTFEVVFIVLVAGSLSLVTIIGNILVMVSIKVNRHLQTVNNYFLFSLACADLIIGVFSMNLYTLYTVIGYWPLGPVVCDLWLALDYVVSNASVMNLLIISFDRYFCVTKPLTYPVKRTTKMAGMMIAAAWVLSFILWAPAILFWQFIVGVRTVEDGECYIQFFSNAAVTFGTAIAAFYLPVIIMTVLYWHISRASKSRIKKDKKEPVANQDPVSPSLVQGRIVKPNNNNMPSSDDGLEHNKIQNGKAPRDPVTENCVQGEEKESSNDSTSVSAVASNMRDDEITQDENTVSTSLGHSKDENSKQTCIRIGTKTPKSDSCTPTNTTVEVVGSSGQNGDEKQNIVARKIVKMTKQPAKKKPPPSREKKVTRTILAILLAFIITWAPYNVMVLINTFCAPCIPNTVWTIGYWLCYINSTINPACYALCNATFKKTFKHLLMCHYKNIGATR

[5] = Clearance in Sprague-Dawley rat; type: ADME; details: in vivo
Method in brief: (§1)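 IV and PO pharmacokinetics in male Sprague-Dawley rats, n = 1–3. The oral dose was a 2–3 mg/kg solution. Plasma clearance, Vss and oral bioavailability were determined.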

[6] = Ratio of unbound brain to plasma concentration in Sprague-Dawley rat administered as iv cassette dose measured at 0.25 hrs post dose; type: ADME, organism-based
[7] = tested on: MDR1; assay: Efflux ratio of permeability in MDCK2-MDR1 cells; type: ADME, cell-based, Canis lupus familiaris; details: dog, MDCK-MDR1
[8] = target: T4, Muscarinic acetylcholine receptor M2 (Homo sapiens) (UniProt P08172); assay: Activity at human M2 receptor assessed as increase in acetylcholine-induced calcium mobilization relative to acetylcholine; type: functional
T4 sequence (whole entry): T3 sequence (P08172 whole entry)

[9] = tested on: Rattus norvegicus; assay: Reversal of amphetamine-induced hyperlocomotion in Sprague-Dawley rat at 10 mg/kg, po pretreated 30 mins post habituation in the chamber followed by amphetamine injection after 30 mins measured after 60 mins; type: functional
Method in brief: (§2)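 Male Sprague-Dawley rats, n = 6–24 per dose group, were habituated in the chamber for 30 min. The compound or vehicle (10% tween-80 in water, v/v) was then given orally. Amphetamine 0.75 mg/kg was injected subcutaneously 30 min later. Total ambulations over t = 60–120 min gave % reversal of AHL, reported as mean ± SEM.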

[10] = species: Rattus norvegicus; assay: Drug metabolism in Sprague-Dawley rat assessed as aldehyde oxidase-mediated metabolism at alpha to 4-pryidyl nitrogen; type: ADME
[11] = Elimination half-life in Sprague-Dawley rat; type: ADME; details: in vivo, read-out: beta t1/2 (converted)
[12] = target: Cytochrome P450 3A4 (Homo sapiens, UniProt P08684); assay: Inhibition of CYP3A4 (unknown origin); type: ADME
[13] = target: Cytochrome P450 2D6 (Homo sapiens, UniProt P10635); assay: Inhibition of CYP2D6 (unknown origin); type: ADME
[14] = target: Cytochrome P450 2C9 (Homo sapiens, UniProt P11712); assay: Inhibition of CYP2C9 (unknown origin); type: ADME
[15] = target: T5, Cytochrome P450 1A2 (Homo sapiens, UniProt P05177); assay: Inhibition of CYP1A2 (unknown origin); type: ADME
T5 sequence (P05177 whole entry): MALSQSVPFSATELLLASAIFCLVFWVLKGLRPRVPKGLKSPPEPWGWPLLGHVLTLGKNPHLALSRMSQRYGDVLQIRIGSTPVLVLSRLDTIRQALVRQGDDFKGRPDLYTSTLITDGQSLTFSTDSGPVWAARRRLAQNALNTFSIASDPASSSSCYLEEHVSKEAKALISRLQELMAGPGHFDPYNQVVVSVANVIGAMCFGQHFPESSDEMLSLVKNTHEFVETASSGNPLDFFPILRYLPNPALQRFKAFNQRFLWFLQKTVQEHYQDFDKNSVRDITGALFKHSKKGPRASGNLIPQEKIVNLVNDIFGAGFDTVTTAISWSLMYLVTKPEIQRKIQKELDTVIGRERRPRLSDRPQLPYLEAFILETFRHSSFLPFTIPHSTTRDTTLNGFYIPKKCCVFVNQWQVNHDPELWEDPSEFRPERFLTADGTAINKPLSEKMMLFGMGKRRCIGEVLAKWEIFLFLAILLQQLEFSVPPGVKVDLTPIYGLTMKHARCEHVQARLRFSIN

[16] = Volume of distribution at steady state in Sprague-Dawley rat; type: ADME; details: in vivo, read-out: Vdss; method in brief: as §1
[17] = tested on: Rattus norvegicus; assay: Reversal of amphetamine-induced hyperlocomotion in Sprague-Dawley rat at 3 mg/kg, po pretreated 30 mins post habituation in the chamber followed by amphetamine injection after 30 mins measured after 60 mins; type: functional; method in brief: as §2
[18] = tested on: Rattus norvegicus; assay: Reversal of amphetamine-induced hyperlocomotion in Sprague-Dawley rat at 30 mg/kg, po pretreated 30 mins post habituation in the chamber followed by amphetamine injection after 30 mins measured after 60 mins; type: functional; method in brief: as §2
[19] = tested on: Rattus norvegicus; assay: Reversal of amphetamine-induced hyperlocomotion in Sprague-Dawley rat at 56.6 mg/kg, po pretreated 30 mins post habituation in the chamber followed by amphetamine injection after 30 mins measured after 60 mins; type: functional; details: in the assay text read “1 mg/kg” for “56.6 mg/kg”; method in brief: as §2

Sequence of Cytochrome P450 2C9 (P11712 whole entry): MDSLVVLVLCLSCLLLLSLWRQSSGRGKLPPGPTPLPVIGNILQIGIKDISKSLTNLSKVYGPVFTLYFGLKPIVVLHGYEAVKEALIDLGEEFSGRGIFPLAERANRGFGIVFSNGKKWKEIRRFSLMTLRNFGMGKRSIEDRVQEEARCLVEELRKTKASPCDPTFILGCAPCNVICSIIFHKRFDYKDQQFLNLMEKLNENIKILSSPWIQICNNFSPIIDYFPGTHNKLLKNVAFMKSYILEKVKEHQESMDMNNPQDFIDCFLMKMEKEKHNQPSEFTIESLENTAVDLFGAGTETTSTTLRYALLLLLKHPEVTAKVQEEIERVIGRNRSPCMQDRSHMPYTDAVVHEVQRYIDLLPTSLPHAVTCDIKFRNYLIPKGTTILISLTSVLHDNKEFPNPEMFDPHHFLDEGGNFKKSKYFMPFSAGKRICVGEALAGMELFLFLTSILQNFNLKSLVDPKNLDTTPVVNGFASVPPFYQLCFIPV
Sequence of Cytochrome P450 2D6 (P10635 whole entry): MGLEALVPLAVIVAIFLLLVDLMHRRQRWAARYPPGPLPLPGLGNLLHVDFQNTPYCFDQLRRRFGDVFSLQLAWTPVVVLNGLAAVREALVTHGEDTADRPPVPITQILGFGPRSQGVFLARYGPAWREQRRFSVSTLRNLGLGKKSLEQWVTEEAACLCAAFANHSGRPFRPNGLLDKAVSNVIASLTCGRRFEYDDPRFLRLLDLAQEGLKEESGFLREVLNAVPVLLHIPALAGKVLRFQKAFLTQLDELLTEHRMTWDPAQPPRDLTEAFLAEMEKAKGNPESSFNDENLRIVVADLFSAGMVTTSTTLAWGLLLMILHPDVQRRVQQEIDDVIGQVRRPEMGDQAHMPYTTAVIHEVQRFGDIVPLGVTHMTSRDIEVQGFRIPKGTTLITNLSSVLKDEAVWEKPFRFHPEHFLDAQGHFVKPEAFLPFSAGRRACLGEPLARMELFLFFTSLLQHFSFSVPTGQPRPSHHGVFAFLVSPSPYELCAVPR
Sequence of Cytochrome P450 3A4 (P08684 whole entry): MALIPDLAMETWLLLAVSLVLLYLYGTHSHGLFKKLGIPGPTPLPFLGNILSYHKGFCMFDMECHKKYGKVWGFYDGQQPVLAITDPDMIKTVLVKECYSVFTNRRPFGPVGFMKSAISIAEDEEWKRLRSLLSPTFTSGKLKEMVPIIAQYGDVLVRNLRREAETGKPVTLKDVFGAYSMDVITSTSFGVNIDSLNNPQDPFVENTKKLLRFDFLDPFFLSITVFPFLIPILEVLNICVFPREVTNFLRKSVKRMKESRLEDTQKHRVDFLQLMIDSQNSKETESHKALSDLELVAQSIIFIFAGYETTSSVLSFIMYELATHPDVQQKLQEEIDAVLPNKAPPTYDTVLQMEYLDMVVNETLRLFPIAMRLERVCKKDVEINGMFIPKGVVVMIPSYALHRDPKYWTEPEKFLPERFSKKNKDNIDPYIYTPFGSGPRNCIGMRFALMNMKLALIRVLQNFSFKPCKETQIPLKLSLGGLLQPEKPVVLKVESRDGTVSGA

SMILES | EC50 [1] | %max [2] [%] | further results
Cc1nnc2sc(C(=O)NC3CN(c4ccncn4)C3)c(N)c2c1C | 0.038 µM | 83 | Kp at 0.25 h [3]: < 0.05
Cc1nnc2sc(C(=O)NC3CN(c4ccccn4)C3)c(N)c2c1C | 0.124 µM | 81 | –
Cc1nnc2sc(C(=O)NC3CN(C(=O)c4ccccn4)C3)c(N)c2c1C | 0.564 µM | 91 | –
Cc1nnc2sc(C(=O)NC3CN(c4ccc(S(=O)(=O)C(F)F)cc4)C3)c(N)c2c1C | 0.325 µM | 75 | –
COc1ccc(N2CC(NC(=O)c3sc4nnc(C)c(C)c4c3N)C2)cc1 | 1.29 µM | 81 | –
Cc1nnc2sc(C(=O)NC3CN(c4ccnc(Cl)c4)C3)c(N)c2c1C | 0.185 µM | 87 | –
Cc1nnc2sc(C(=O)NC3CN(c4cccnc4F)C3)c(N)c2c1C | 0.029 µM | 82 | –
Cc1nnc2sc(C(=O)NC3CN(c4ccccc4F)C3)c(N)c2c1C | 0.028 µM | 82 | –
Cc1nnc2sc(C(=O)NC3CN(C(=O)c4ccncc4)C3)c(N)c2c1C | 0.179 µM | 85 | EC50 [4]: > 10 µM; clearance [5]: 3.1 mL/min/kg; Kp [3]: 0.03; K(p,uu,brain) [6]: 0.37; efflux ratio [7]: 96
COc1cccc(N2CC(NC(=O)c3sc4nnc(C)c(C)c4c3N)C2)c1 | 0.141 µM and 0.132 µM | 77 | –
Cc1cccc(OC(=O)N2CC(NC(=O)c3sc4nnc(C)c(C)c4c3N)C2)c1 | 0.067 µM | 85 | –
Cc1nnc2sc(C(=O)NC3CN(c4ccc(F)c(F)c4)C3)c(N)c2c1C | 0.0288 µM and 0.03 µM | 84 | clearance [5]: 4.4 mL/min/kg
Cc1nnc2sc(C(=O)NC3CN(c4ccccc4)C3)c(N)c2c1C | 0.025 µM | 85 | EC50 [4]: 1.78 µM; clearance [5]: 45 mL/min/kg; Kp [3]: 0.57; K(p,uu,brain) [6]: 0.73; %max [8]: 58%
Cc1nnc2sc(C(=O)NCc3ccc(S(=O)(=O)C(F)(F)F)cc3)c(N)c2c1C | – | – | Activity [9]: 62%
Cc1nnc2sc(C(=O)NC3CN(c4cnccn4)C3)c(N)c2c1C | 0.078 µM and 0.0741 µM | 80 | Kp at 0.25 h [3]: < 0.05
Cc1nnc2sc(C(=O)NC3CN(c4ccncc4Cl)C3)c(N)c2c1C | 0.008 µM | 86 | Drug metabolism [10]: Metabolite_Detected
Cc1nnc2sc(C(=O)NC3CN(c4cncnc4)C3)c(N)c2c1C | 0.041 µM and 0.0389 µM | 89 | Kp at 0.25 h [3]: < 0.05

SMILES | EC50 [1] | %max [2] [%] | further results
Cc1nnc2sc(C(=O)NC3CN(c4nc5cccnc5s4)C3)c(N)c2c1C | 0.106 µM | 81 | EC50 [4]: 0.22 µM; Kp [3]: 0.17; K(p,uu,brain) [6]: 1.3; Activity [9]: 16%
Cc1nnc2sc(C(=O)NC3CN(C(=O)c4ccccc4)C3)c(N)c2c1C | 0.773 µM | 85 | –
Cc1nnc2sc(C(=O)NC3CN(c4ccc(C(F)(F)F)nc4)C3)c(N)c2c1C | 0.076 µM | 75 | EC50 [4]: 0.96 µM; half-life [11]: 1.3 h; clearance [5]: 8.8 mL/min/kg; Kp [3]: 0.12; K(p,uu,brain) [6]: 0.33; efflux ratio [7]: 8.5; Activity [9]: 55%; IC50 [12]: > 30 µM; IC50 [13]: > 30 µM; IC50 [14]: > 30 µM; IC50 [15]: > 30 µM; Vd [16]: 0.89 L/kg; Activity [17]: 48%; Activity [18]: 55 - 56%; Activity [19]: 44%; %max [8]: 43%
Cc1nnc2sc(C(=O)NC3CN(C(=O)OCc4ccccc4)C3)c(N)c2c1C | 0.03 µM | 81 | –
Cc1nnc2sc(C(=O)NC3CN(S(=O)(=O)c4ccccc4)C3)c(N)c2c1C | 0.268 µM and 0.263 µM | 70 | –
Cc1nnc2sc(C(=O)NC3CN(c4ccc(S(=O)(=O)C(F)(F)F)cc4)C3)c(N)c2c1C | 0.934 µM | 86 | –
Cc1nnc2sc(C(=O)NC3CN(c4cncc(F)c4)C3)c(N)c2c1C | 0.016 µM | 90 | –
COc1cncc(N2CC(NC(=O)c3sc4nnc(C)c(C)c4c3N)C2)c1 | 0.017 µM | 88 | Kp [3]: < 0.05
Cc1nnc2sc(C(=O)NC3CN(c4nc5ccccc5s4)C3)c(N)c2c1C | 0.439 µM | 87 | –
Cc1nnc2sc(C(=O)NC3CN(c4nc5ccccc5o4)C3)c(N)c2c1C | 0.419 µM | 89 | –
Cc1nnc2sc(C(=O)NC3CN(C(=O)Oc4ccccc4)C3)c(N)c2c1C | 0.023 µM | 96 | EC50 [4]: 2.65 µM; half-life [11]: < 0.5 h
Cc1nnc2sc(C(=O)NC3CN(c4cccnc4)C3)c(N)c2c1C | 0.034 µM and 0.0331 µM | 96 | Kp at 0.25 h [3]: < 0.05
Cc1nnc2sc(C(=O)NC3CN(c4ccc(F)cc4)C3)c(N)c2c1C | 0.282 µM | 77 | –
COc1cc(N2CC(NC(=O)c3sc4nnc(C)c(C)c4c3N)C2)ccn1 | 0.051 µM | 86 | Drug metabolism [10]: Metabolite_Detected
Cc1nnc2sc(C(=O)NC3CN(C(=O)Nc4ccccc4)C3)c(N)c2c1C | 0.217 µM | 89 | –
Cc1nnc2sc(C(=O)NC3CN(c4ccc(F)cc4F)C3)c(N)c2c1C | 0.037 µM | 94 | –
Cc1nnc2sc(C(=O)NC3CN(c4cc(F)nc(F)c4)C3)c(N)c2c1C | 0.011 µM | 84 | –
